# V1R ag counter: activates human V1a receptor in oxytocin agonist counter-screen. CHO-V1R cells, Fluo-8 calcium fluorescence, agonist mode; 0% DMSO, 100% 3 nM vasopressin. activation, % at 3 µM. P37288. 0.25% of 320,000 active;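 active = activation above the mean activation of all tested compounds plus 3 SD, per screening run, cut at about 20% in these data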;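 also: signal is peak over basal fluorescence ratio across a 100 second FLIPR read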
# Target sequence (P37288 whole entry, looked up): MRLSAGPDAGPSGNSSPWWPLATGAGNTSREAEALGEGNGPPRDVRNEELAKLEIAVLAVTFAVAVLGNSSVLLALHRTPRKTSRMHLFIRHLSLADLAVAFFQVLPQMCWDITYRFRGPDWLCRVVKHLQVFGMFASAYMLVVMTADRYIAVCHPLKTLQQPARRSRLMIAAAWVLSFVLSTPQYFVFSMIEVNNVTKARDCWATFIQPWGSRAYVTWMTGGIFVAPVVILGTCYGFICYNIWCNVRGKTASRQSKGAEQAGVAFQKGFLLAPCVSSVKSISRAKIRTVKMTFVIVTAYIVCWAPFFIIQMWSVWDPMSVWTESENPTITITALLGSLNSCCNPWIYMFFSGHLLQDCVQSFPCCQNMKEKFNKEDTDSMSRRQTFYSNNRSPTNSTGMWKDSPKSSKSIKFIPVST
# TAAR1 antag: antagonists of human TAAR1 | Q96RJ0 | CHO RD-HGA16 TAAR1, Fluo-8 calcium fluorescence, antagonist | inhibition, % at 3 µM | 1.5% of 360,000 active | AID 624466;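 active = inhibition above a per-plate cutoff, the mean inhibition of test compounds on that plate plus 3 SD, cut at about 49% in these data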;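 also: 0% = DMSO plus EC80 beta-PEA response and 100% = DMSO alone without agonist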
# Target sequence (Q96RJ0 whole entry, looked up): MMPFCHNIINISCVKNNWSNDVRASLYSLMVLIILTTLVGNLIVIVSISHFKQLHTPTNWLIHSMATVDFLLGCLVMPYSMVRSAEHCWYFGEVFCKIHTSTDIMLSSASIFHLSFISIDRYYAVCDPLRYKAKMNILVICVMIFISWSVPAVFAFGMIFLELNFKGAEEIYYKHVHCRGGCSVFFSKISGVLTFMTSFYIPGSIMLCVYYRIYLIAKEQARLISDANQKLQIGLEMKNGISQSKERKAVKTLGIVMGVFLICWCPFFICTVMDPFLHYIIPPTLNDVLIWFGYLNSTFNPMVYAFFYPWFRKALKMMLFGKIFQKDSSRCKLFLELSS
#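 System: CHO RD-HGA16 cells bearing hTAAR1. Reagent: EC80 β-phenethylamine stimulus. Schedule: seeding 17-24 h prior, 75-min 37 °C, 30-min RT dye loading. Signal: Fluo-8 intracellular calcium dye fluorescence, real-time kinetic reads. Read-out: % inhibition from peak post-agonist over basal fluorescence ratio. Benchmarks: vehicle wells and EC80 agonist wells. Replicates: n of 1.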
# OXTR potentiator: potentiates the human oxytocin receptor response; P30559; CHO-OTR cells, Fluo-8 calcium fluorescence, potentiator mode; 0% = oxytocin EC15, 100% = EC100; activation, % at 3 µM; 0.061% of 320,000 active; AID 2445;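 active = activation above that plate's cutoff, the mean activation of tested compounds plus 3 SD, cut at about 6.6% in these data, passing the limit was not always enough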;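 also: 100% uses oxytocin at 75 nM as the full agonist control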
#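 Assay system: CHO cell line stably expressing human OTR. Reagent: EC15 oxytocin agonist. Dosing: single dose, 3.0 µM nominal final compound concentration. Timing: compound 6 min at room temperature before oxytocin, 100 s read. Signal: kinetic Fluo-8 calcium fluorescence. Controls: oxytocin EC15 low and EC100 high.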
# TAAR1 agonist: agonists of human TAAR1; CHO RD-HGA16 TAAR1, Fluo-8 calcium fluorescence; vehicle wells 0%, saturating PEA agonist 100%; 0.99% of 360,000 active; Q96RJ0; AID 624467; activation, % at 3 µM;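 active = activation above the mean activation of all test compounds in the run plus 3 SD, cut at about 38% in these data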
#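 Signal – calcium-sensitive Fluo-8 signal, excitation 470-495, emission 515-575 nm · System – RD-HGA16 (CHO) cells co-expressing Gα16 and hTAAR1 · Incubation – 17-24 h seeding, 75 min 37 °C dye, 30 min RT · Compound dosing – 3 µM single concentration · Repeats – no replicates (n 1)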
# OXTR agonist: agonists of human oxytocin receptor; activation, % at 3 µM; CHO-OTR cells, Fluo-8 calcium fluorescence; normalized: DMSO 0%, oxytocin 100%; P30559; 0.32% of 320,000 active;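 active = activation above the mean of all tested compounds plus 3 SD, cutoff set per screening run, cut at about 20% in these data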;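 also: peak over basal fluorescence ratio from a 100 s FLIPR kinetic read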
# TAAR1 ag confirm: confirmation of human TAAR1 agonists; AID 651783; activation, % at 3 µM; shares compounds with TAAR1 agonist; 82% of 2,400 active; CHO RD-HGA16 TAAR1, Fluo-8 calcium fluorescence; scaled: DMSO 0%, maximal phenethylamine 100%;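 active = activation above a cutoff set at the run's mean compound activation plus 3 SD, cut at about 39% in these data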
# Ga16 nonsel ag: counter-screen for TAAR1 agonists: nonselective agonists in parental cells; shares compounds with TAAR1 agonist; AID 651787; CHO-Ga16 parental, Fluo-8 calcium fluorescence; normalized to maximal ATP response, DMSO zero; activation, % at 3 µM; 50% of 2,400 active;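 active = activation above the run cutoff, the mean activation over all tested wells plus 3 SD, cut at about 12% in these data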;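 also: 0% = DMSO wells and 100% = maximal ATP response on the peak over basal ratio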
# TAAR1 desens: counter-screen for human TAAR1 agonists: agonists that desensitize TAAR1; CHO RD-HGA16 hTAAR1, Fluo-8 calcium, beta-PEA response inhibition; 46% of 2,400 active; inhibition, % at 3 µM; shares compounds with TAAR1 agonist; AID 651951;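 active = inhibition above the run cutoff, the mean inhibition of all test compounds plus 3 SD, cut at about 49% in these data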;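 also: beta-PEA stimulus applied at its EC80; loss of beta-PEA calcium signal after compound pretreatment read as receptor desensitization; 0% = DMSO with beta-PEA at EC80 and 100% = DMSO alone without agonist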
# Ga16 nonsel ant: nonselective Ga16 antagonist in TAAR1 agonist counter-screen; inhibition, % at 3 µM; shares compounds with TAAR1 agonist; CHO-Ga16 ATP-induced calcium, Fluo-8 fluorescence; 39% of 2,400 active; AID 651952;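 active = inhibition above the plate's mean compound inhibition plus 3 SD, computed per plate, cut at about 22% in these data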;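 also: 0% = EC80 ATP with DMSO and 100% = DMSO wells without ATP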
# Active calls of the source: *; nt = no result shown. Most compounds without a hit are left out; they make up all but 2.3% or so of the library.
SMILES,V1R ag counter,TAAR1 antag,OXTR potentiator,TAAR1 agonist,OXTR agonist,TAAR1 ag confirm,Ga16 nonsel ag,TAAR1 desens,Ga16 nonsel ant
CN1CCC(N(C)C(=S)NCCc2ccccc2)CC1,0.3,-16.8,-6.8,3.7,1.5,nt,nt,nt,nt
O=C(C(=O)N1CCc2ccccc2C1)c1cn(CC(=O)N2CCOCC2)c2ccccc12,-0.5,-5.5,-7.5,74.7*,-1.8,38.9*,4.7,-0.6,8.3
Cc1noc(C)c1COc1ccccc1C(=O)Nc1cccc(S(=O)(=O)N(C)C)c1,0.2,-3.0,-0.4,2.7,-0.3,nt,nt,nt,nt
CCNc1ccccc(-c2ccc3ccccc3n2)c1=O,2.3,22.9,2.7,-1.1,0.2,nt,nt,nt,nt
COc1cc(-c2noc(C)c2C#CCO)cc(OC)c1OC,-1.0,-15.2,-7.9,4.8,-0.1,nt,nt,nt,nt
O=c1c2ccccc2c(C=Nc2cccc(O)c2)c(O)n1-c1ccc2c(c1)OCO2,1.6,41.4,-14.7,62.2*,5.6,81.8*,40.8*,67.2*,26.0*
Cc1c(C(=O)NCc2ccc(F)cc2)oc2ccc(S(=O)(=O)N3CCOCC3)cc12,4.5,48.4,-6.7,19.6,2.2,nt,nt,nt,nt
CCCOc1ccc(C(=O)NNC(=O)CCNC(=O)c2ccco2)cc1OC,13.3,-27.2,-2.0,0.3,2.3,nt,nt,nt,nt
O=S1(=O)N[C@H](Cc2ccccc2)COc2cccc(N3CCC[C@H]3CO)c21,nt,-12.7,nt,3.3,nt,nt,nt,nt,nt
CCOc1ccc(N2C(=O)CC(NCc3ccc(S(N)(=O)=O)cc3)C2=O)cc1 (stereo unspecified),0.4,-11.0,5.3,45.0*,1.7,6.5,1.9,-13.3,-1.6
COc1ccc(Cl)cc1Cn1c(C)c(C(=O)NCc2ccc(C#N)cc2)sc1=O,nt,76.5*,nt,67.6*,nt,74.3*,37.4*,74.4*,49.7*
COc1cc2oc3ccc(C#Cc4ccccn4)cc3c(=O)c2cc1OC,0.6,5.3,-5.6,10.3,0.4,nt,nt,nt,nt
COc1cc(/C=N/Nc2ccnc(=O)[nH]2)ccc1O,nt,-10.1,nt,5.0,nt,nt,nt,nt,nt
Cc1c(C(=O)Nc2ccc(F)cc2)oc2ccc(S(=O)(=O)N3CCCC3)cc12,2.1,14.9,-7.0,1.9,1.1,nt,nt,nt,nt
CN1C(=O)/C(=C/c2ccc(OCc3ccc(F)cc3)cc2)NC1=S,7.2,4.2,-22.0,0.0,8.9,nt,nt,nt,nt
Nc1cnnc(N/N=C\c2ccccc2)c1Cl,0.3,-17.4,1.6,45.8*,-0.2,68.5*,0.1,22.2,5.0
Cc1cc(NC2CCCCC2)nc(NCc2ccccc2)n1,14.6,19.0,-16.7,67.3*,13.8,75.5*,52.3*,59.2*,39.0*
O=S(=O)(Nc1ccc(S(=O)(=O)Nc2cccc3ccccc23)cc1)c1ccccc1,6.4,12.4,-21.2,41.3*,5.0,40.5*,11.3,23.6,16.5
CC1CCCN(C(=S)SCC(=O)c2cc(Br)cc(Br)c2O)C1 (stereo unspecified),1.6,-19.1,3.5,73.6*,2.0,81.7*,8.4,70.0*,19.1
Oc1ccc(C=NCCc2ccccc2)cc1,0.5,nt,-12.0,nt,0.1,nt,0.3,nt,-4.1
Cc1ccc(NC(=S)NC(=O)Cc2ccccc2)c(O)c1,nt,47.4,nt,65.8*,nt,72.6*,27.0*,42.6,24.0*
Cn1c(=O)c(NC2CCCCC2)c2c3c(cccc31)C(=O)c1ccccc1-2,nt,66.5*,nt,87.2*,nt,120.0*,124.3*,77.9*,82.6*
O=C(NCC1CC1)c1ccc(-n2ccnc2)c2ccoc12,nt,-21.9,nt,0.3,nt,nt,nt,nt,nt
CCC(C)Sc1cccc(-c2nc3cc(C)ccn3c2NC2CCCCC2)c1 (stereo unspecified),-0.4,29.8,-5.7,11.1,-1.8,nt,nt,nt,nt
CCOC(=O)C(NCCc1ccc(F)cc1)(NC(=O)CC)C(F)(F)F (stereo unspecified),0.5,17.7,1.9,51.2*,-1.1,64.0*,5.7,9.7,-3.0
SMILES,V1R ag counter,TAAR1 antag,OXTR potentiator,TAAR1 agonist,OXTR agonist,TAAR1 ag confirm,Ga16 nonsel ag,TAAR1 desens,Ga16 nonsel ant
Cc1cccc2c1cnn2C(=O)CCC(=O)NCC(C)c1ccccc1 (stereo unspecified),1.7,-30.9,-7.9,6.2,1.6,nt,nt,nt,nt
NC(=O)C1CCN(C(=O)COc2ccc3ccc(=O)oc3c2)CC1,1.1,4.6,0.6,1.1,1.0,nt,nt,nt,nt
Cc1ccc(S(=O)(=O)C2(C(=O)NCCc3ccccc3)CC2)cc1,-0.3,1.7,-8.0,50.1*,3.6,82.4*,0.1,34.6,4.9
N#C/C(=C/c1ccc(N2CCCCC2)o1)C(=O)Nc1ccc2ccccc2c1,nt,107.1*,nt,268.2*,nt,199.2*,223.2*,93.4*,94.7*
Cc1nc2ccc(NC(=O)c3cccc(S(=O)(=O)N(C)c4ccccc4)c3)cc2s1,5.5,nt,-9.0,nt,-0.3,nt,nt,nt,nt
COc1ccc(NC(=O)N2CCc3ccccc3C2)cc1,nt,-11.3,nt,51.7*,nt,46.7*,0.7,-2.0,-3.1
CCOC(=O)/C(C(=Nc1ccccc1)Nc1ccccc1)=C(\C)O,-2.1,-15.5,0.8,-2.6,-1.8,nt,nt,nt,nt
CC(C)c1ccc(NC(=O)Nc2nc(C(N)C(C)C)cs2)cc1 (stereo unspecified),nt,27.9,nt,29.1,nt,nt,nt,nt,nt
CCOC(=O)CN1C(=O)S/C(=C/c2ccc(N3CCCCC3)o2)C1=O,3.9,28.6,-14.5,28.7,9.7,nt,nt,nt,nt
Nc1nc(Nc2cccc(F)c2)nc2ccccc12,-0.4,81.8*,-11.4,98.1*,-0.3,90.9*,4.6,93.5*,6.4
Cc1ccc(Oc2ccc(Oc3ccc(C)cc3)nn2)cc1,-2.3,68.5*,5.4,66.2*,-2.5,4.8,17.4*,11.9,17.5
CCOc1ccc(-c2c(C(=O)N/N=C/c3ccc(OC(C)C)cc3)nnn2-c2nonc2N)cc1,22.6*,5.9,8.1,116.4*,21.3*,117.6*,74.8*,46.4,36.8*
C[C@@H](NCCc1ccc(O)cc1)[C@@H](O)c1ccc(O)cc1,0.2,-11.8,-2.4,3.9,-0.6,nt,nt,nt,nt
